# HCV NS3 hel inh – inhibitors of Hepatitis C virus NS3 helicase; actives 0.56% (n = 290,000); AID 1800; inhibition, % at 10.9 µM; NS3 helicase DNA unwinding, Cy5 molecular beacon fluorescence;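 active means inhibition above the mean of all tested compounds plus 3 SD, set per campaign, cut at about 35% in these data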;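 further: 0% = DMSO wells and 100% = thioflavine S control wells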
#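 Measured by: Cy5 fluorescence, 0 and 60 min reads / Assay system: NS3 helicase fragment of HCV / Control set: low DMSO, high thioflavine S at 110 µM / Times: 1 h reaction at 25 °C, ATP-initiated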
# PRMT1 FP inh – inhibitors of human PRMT1; actives 1.3% (n = 370,000); Q99873; recombinant PRMT1, activity-based probe fluorescence polarization; inhibition, % at 2.79 µM; AID 652257;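 active means inhibition above about 21% made by adding two undisclosed values, limit read from the data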
# APOBEC3G inh – blocks human APOBEC3G single-stranded DNA deamination | recombinant A3G, ssDNA deamination FAM/TAMRA fluorescence | inhibition, % at 20 µM | actives 0.28% (n = 330,000);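 active means inhibition of at least 40% at 20 µM, with no more than 30% in the related APOBEC3A deaminase screen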;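 further: plate controls were DMSO wells with A3G for no effect and wells lacking A3G enzyme for full effect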
# Target sequence (Q9HC16 whole entry, looked up): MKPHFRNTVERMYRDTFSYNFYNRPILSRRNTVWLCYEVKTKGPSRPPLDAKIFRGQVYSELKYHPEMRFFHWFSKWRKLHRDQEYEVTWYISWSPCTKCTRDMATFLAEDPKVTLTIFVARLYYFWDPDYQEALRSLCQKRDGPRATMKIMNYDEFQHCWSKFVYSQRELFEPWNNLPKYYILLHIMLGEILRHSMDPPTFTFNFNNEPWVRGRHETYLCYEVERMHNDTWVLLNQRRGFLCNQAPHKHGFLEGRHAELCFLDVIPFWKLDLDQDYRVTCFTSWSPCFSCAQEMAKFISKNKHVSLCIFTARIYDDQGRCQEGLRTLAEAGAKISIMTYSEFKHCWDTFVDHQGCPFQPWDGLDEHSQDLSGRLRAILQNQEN
# core dimer inh – blocks dimerization of HCV core protein | TR-FRET GST/Flag-core106 dimerization, 1536-well | inhibition, % at 5 µM | actives 0.33% (n = 300,000) | AID 1899;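 active means inhibition above the mean of all tested compounds plus 3 SD, set per screening campaign, cut at about 45% in these data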
#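 test system = GST/Flag-tagged HCV core106 proteins | probe or stimulus = Eu donor and XL665 acceptor anti-tag antibodies | times = compound-protein-antibody incubation 4 h at 22.5 °C | signal = TR-FRET, excitation 340 nm, emission 617 and 671 nm | measure = percent inhibition of core106 dimerization signal | controls = wells lacking GST-core106 and wells with excess unlabelled core106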
# A3A deaminase – human APOBEC3A DNA deaminase inhibition | P31941 | recombinant A3A, FAM/TAMRA ssDNA deamination fluorescence | inhibition, % at 20 µM | actives 0.41% (n = 330,000) | AID 493011;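 active means at least 40% inhibition at 20 µM here, with at most 30% in a related deaminase screen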;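 further: plate controls were A3A with DMSO for no effect and wells lacking A3A enzyme for full effect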
# Target sequence (P31941 whole entry, looked up): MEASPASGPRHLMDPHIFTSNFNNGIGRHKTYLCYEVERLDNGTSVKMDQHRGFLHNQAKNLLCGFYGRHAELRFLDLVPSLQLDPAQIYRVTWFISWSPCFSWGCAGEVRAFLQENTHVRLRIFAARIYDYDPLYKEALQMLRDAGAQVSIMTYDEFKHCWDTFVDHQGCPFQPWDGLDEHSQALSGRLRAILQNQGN
# ABHD5 PLIN5 PPI – blocks binding of human ABHD5 to perilipin-5; Q00G26+Q8WTS1; Split G. princeps luciferase complementation, luminescence, 4 h; inhibition, % at 4 µM; actives 0.78% (n = 360,000); AID 602281;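 active means inhibition above the mean inhibition across every tested compound plus 3 SD, cut at about 22% in these data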;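 further: 0% = DMSO only wells and the 100% control is not disclosed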
# An asterisk follows results filed as active; . = not tested or not shown; + = active, no number. Sampled rows, rich in hits. Any-hit rate of the full collection: about 2.9%.
SMILES,HCV NS3 hel inh,PRMT1 FP inh,APOBEC3G inh,core dimer inh,A3A deaminase,ABHD5 PLIN5 PPI
Cc1nc2sc(C(c3ccco3)N3CCC(C)CC3)c(O)n2n1 (stereo not drawn),7,22*,0,-111,-1,5
O=C(N/N=C/c1ccccc1)c1ccc(CN2C(=O)c3cccc4cccc2c34)cc1,-13,-2,-2,13,0,-5
CC1=C(C(=O)N2CCOCC2)CC(CC(=O)NCCc2ccccn2)C(=O)N1CCCN1CCCC1=O (stereo not drawn),.,-1,.,.,.,10
CCOC(=O)C(N)CSC1CC(=O)N(CCc2ccccc2)C1=O (stereo not drawn),0,22*,4,-1,-6,-1
COC(CNC(=O)CCc1c(C)nc2c(c(C)nn2-c2ccc(C)cc2)c1C)OC,-9,-1,-3,.,2,-1
O=c1c2c3c(sc2n2cnnc2n1Cc1ccccc1)CN(Cc1ccccc1)CC3,-29,7,6,51*,-1,10
Cc1cc(-c2ccccc2)nc2cc(C(=O)NCc3ccco3)nn12,-7,12,3,26,8,23*
Oc1ccc(N2CCN(C(c3cccs3)c3nnnn3CCc3ccccc3)CC2)cc1 (stereo not drawn),9,22*,18,7,0,4
COC(=O)C1=C(C)N(C)C(=NCc2ccc3c(c2)OCO3)NC1c1ccc(Cl)cc1 (stereo not drawn),.,-2,.,.,.,.
O=C(/C=C/c1ccc(Br)o1)OCc1nc2ccsc2c(=O)[nH]1,.,.,80,75*,93,6
CCNC(=O)C1(C)CCN(C(=O)c2ccc(-c3ccccc3)cc2)C1 (stereo not drawn),.,1,.,.,.,-3
CCOC(=O)c1sc(NC(=O)Cn2nnc3sc4c(c3c2=O)CCC(C(C)(C)C)C4)nc1C (stereo not drawn),12,-1,2,46*,5,0
Cc1ccc(C(=O)C=CC=Cc2ccccc2)cc1,.,-3,.,.,.,9
CCC(C)(C)n1nnnc1C(c1ccc(O)c(OC)c1)N1CCc2ccccc2C1 (stereo not drawn),-9,23*,16,-2,2,10
COc1ccc(Cn2cc(CN(C)C3CN(Cc4cn(Cc5ccc(OC)cc5)nn4)S(=O)(=O)C3)nn2)cc1 (stereo not drawn),.,6,.,.,.,7
C[C@@H]1CN([C@@H](C)CO)C(=O)CCCn2nncc2CO[C@@H]1CN(C)S(=O)(=O)c1ccc2c(c1)OCCCO2,.,0,.,.,.,8
Cc1cc([N+](=O)[O-])cc2c1NC(c1ccccn1)C1CC=CC21 (stereo not drawn),9,2,-2,49*,0,-2
COc1ccc(CC(=O)N/N=C(\C)c2cccc(NC(=O)C3CC3)c2)cc1,-4,-5,1,.,-6,2
O=C(O)CN1C(=O)/C(=C\c2cccc(OCc3ccccc3)c2)SC1=S,26,30*,0,9,4,-11
CS(=O)(=O)c1ccccc1-c1nnc(NC(=O)c2ccc3ncsc3c2)o1,.,28*,4,1,5,-3
CCCCOc1ccc(C(=O)NC2CCCCN(Cc3ccc(C)cc3)C2=O)cc1 (stereo not drawn),.,2,.,.,.,.
O=C(Nc1ccc(S(=O)(=O)Nc2nccs2)cc1)c1nn(-c2ccccc2)ccc1=O,30,4,11,63*,-15,-12
C/C(CC(=O)NC1CCCC1)=N\NC(=O)Cc1cccs1,-3,2,-6,2,0,63*
Nc1c(S(=O)(=O)c2cccc(Cl)c2)c2nc3ccccc3nc2n1/N=C/c1ccc(O)c(O)c1,11,.,-1,71*,8,.
CCCCNC(=O)COC(=O)c1c2c(nc3ccccc13)/C(=C\c1cccs1)CC2,.,2,.,.,.,-3
SMILES,HCV NS3 hel inh,PRMT1 FP inh,APOBEC3G inh,core dimer inh,A3A deaminase,ABHD5 PLIN5 PPI
CCN1C(=O)Cc2cc(S(=O)(=O)N3CCOCC3)ccc21,-6,1,2,-6,3,-8
CCOC(=O)c1cnc[nH]c1=O,.,3,.,.,.,22*
Cc1ccccc1Oc1nc2ccccn2c(=O)c1/C=C(\C#N)C(=O)Nc1c(C)n(C)n(-c2ccccc2)c1=O,-9,1,-6,3,-1,1
Cc1ccc(NS(=O)(=O)c2csc(C(N)=O)c2)cc1C,7,-3,-3,3,2,3
O=C(/C=C/c1ccco1)NC(=S)Nc1cccc([N+](=O)[O-])c1,9,20,-4,36,6,23*
COc1ccc(OC)c(NC(=O)CCCc2ccccc2)c1,-7,22*,-7,-4,-1,7
Cc1ccc(C2C3=C(CCCC3=O)Nc3[nH]c(=S)[nH]c(=O)c32)cc1 (stereo not drawn),28,17,16,1,0,-23
O=C(O)CCCN1C(=O)/C(=C\c2ccccc2OCc2ccccc2)SC1=S,10,-1,-6,22,-2,-1
S=c1[nH]ncn2c1cc1oc3ccccc3c12,-2,-2,-13,64*,1,3
O=C(Nc1nc(=O)c2ccccc2s1)c1ccc(F)cc1,3,48*,2,-3,-2,-14
COC(=O)[C@]12C[C@H](CC(=O)N3CCCCC3)C(=O)N(CCC3=CCCCC3)C1=C[C@H](C1CCCC1)O[C@@H]2C,.,6,.,.,.,.
[O-][n+]1ccccc1/C=C/c1ccccc1,.,0,-4,-1,0,4
O=S1(=O)N[C@@H](c2ccccc2)COc2cc(Br)ccc21,.,0,.,.,.,-5
COc1ccc(NCc2nnc(SCC(=O)Nc3ccccc3OC)o2)cc1,-6,22*,6,1,-3,-10
COC(=O)c1ccc(CC(=O)c2c(C)cc(O)cc2O)o1,35,24*,10,-4,20,2
Cc1c(NC(=O)CN2CCN(c3ccc(O)cc3)CC2)c(=O)n(-c2ccccc2)n1C,4,23*,6,2,0,1
CN(C)C(=O)CCc1nc2sc3c(c2c(=O)[nH]1)CCCC3,3,-1,-3,0,3,4
O=C(CN1C(=O)NC2(CCCCCC2)C1=O)NCCc1ccc(F)cc1,.,-3,-6,.,-7,1
COCCN(C(=O)COC(=O)c1cc2c(s1)CCC2)c1c(N)n(Cc2ccccc2)c(=O)[nH]c1=O,.,13,80,69*,100,9
CNc1ccc2c3c(cccc13)C(=O)N(C)C2=O,-4,+,-176,-36,-105,-11
COc1ccc2noc3c2c1C(=O)c1ccccc1-3,.,157*,-77,-3,-78,-1
Brc1cc2ccccc2[n+](Cc2ccccc2)c1,.,-2,-8,9,-5,0
O=C(C[n+]1ccc(/C=C/c2ccccc2)cc1)c1ccc2c(c1)OCCO2,-62,1,-8,2,3,23*
O=c1c(-c2ccccc2)nc2ccccc2n1C(c1ccccn1)c1nc2ccccc2[nH]1 (stereo not drawn),.,7,.,.,.,13
CCOC(=O)c1ccccc1NC(=O)c1ccc2nccnc2c1,-2,-1,-1,54*,6,1
